Laboratory results reported in ChEMBL document CHEMBL4665798, “Novel Human Urate Transporter 1 Inhibitors as Hypouricemic Drug Candidates with Favorable Druggability” (J Med Chem, 2020).

Experiments:
[1] = Sub-acute toxicity in female Kunming mouse assessed as increase in body weight at 50 mg/kg, po administered once every second day for 14 days; format: organism-based; details: in vivo, 336 h, time 14 day
[2] = Acute toxicity in female Kunming mouse assessed as change in body weight at 500 mg/kg, ig measured for 1 week; format: organism-based; details: in vivo, po, 168 h, time 1 weeks
[3] = Sub-acute toxicity in male Kunming mouse assessed as increase in body weight at 50 mg/kg, po administered once every second day for 14 days; format: organism-based; details: in vivo, 336 h, time 14 day
[4] = MRT (0 to infinity) in Sprague-Dawley rat at 1 mg/kg, iv by LC-MS analysis; format: ADME, organism-based; details: in vivo
[5] = Acute toxicity in male Kunming mouse assessed as change in body weight at 500 mg/kg, ig measured for 1 week; format: organism-based; details: in vivo, po, 168 h, time 1 weeks
[6] = Sub-acute toxicity in Kunming mouse assessed as appearance of ruffled fur at 50 mg/kg, po administered once every second day for 14 days; format: organism-based; details: in vivo, 336 h, time 14 day
[7] = Acute toxicity in Kunming mouse assessed as induction of abnormal behaviors by measuring lethargy at 500 mg/kg, ig; format: organism-based; details: in vivo, po
[8] = Sub-acute toxicity in Kunming mouse assessed as hepatocellular condensation of liver at 50 mg/kg, po administered as single dose every other day for 14 days by H and E staining based assay; format: organism-based; details: in vivo, 336 h, time 14 day
[9] = AUC (0 to t) in Sprague-Dawley rat at 1 mg/kg, iv by LC-MS analysis; format: ADME, organism-based; set-up: dose 1 mg/kg; details: in vivo
[10] = Acute toxicity in Kunming mouse assessed as induction of abnormal behaviors by measuring anorexia at 500 mg/kg, ig; format: organism-based; details: in vivo, po
[11] = Sub-acute toxicity in Kunming mouse assessed as hydropic degeneration of hepatocytes at 50 mg/kg, po administered as single dose every other day for 14 days by H and E staining based assay; format: organism-based; details: in vivo, 336 h, time 14 day
[12] = Sub-acute toxicity in Kunming mouse assessed as ballooning degeneration of liver at 50 mg/kg, po administered as single dose every other day for 14 days by H and E staining based assay; format: organism-based; details: in vivo, 336 h, time 14 day
[13] = Sub-acute toxicity in Kunming mouse assessed as congestion in hepatic central vein at 50 mg/kg, po administered as single dose every other day for 14 days by H and E staining based assay; format: organism-based; details: in vivo, 336 h, time 14 day
[14] = Sub-acute toxicity in Kunming mouse assessed as death at 50 mg/kg, po administered once every second day for 14 days; format: organism-based; details: in vivo, 336 h, time 14 day
[15] = Acute toxicity in Kunming mouse assessed as induction of abnormal behaviors by measuring clonic convulsion at 500 mg/kg, ig; format: organism-based; details: in vivo, po
Mus musculus = experiment: Hypouricemic activity in Kunming mouse model of xanthine/potassium oxonate-induced acute hyperuricemia assessed as decrease in serum uric acid level at 2 mg/kg administered 3 hrs prior to xanthine/potassium oxonate and measured after 6 hrs relative to control; format: functional; set-up: scale not given: the % may be the effect or the level left; details: time 9 hrs
Outline: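 Male Kunming mice, hyperuricemia induced by intragastric xanthine plus subcutaneous potassium oxonate (0.2 mL each). […] Groups: normal vehicle, untreated model, active control, test. Serum uric acid measured. Decrease ratio = (model SUA − compound SUA)/(model SUA − vehicle SUA).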

Cytochrome P450 2C9 = Cytochrome P450 2C9 (Homo sapiens, UniProt P11712); experiment: Inhibition of CYP2C9 in human liver microsome using probe substrate measured after 20 mins in presence of NADPH by LC-MS/MS analysis
Chain of Cytochrome P450 2C9 (P11712 whole entry): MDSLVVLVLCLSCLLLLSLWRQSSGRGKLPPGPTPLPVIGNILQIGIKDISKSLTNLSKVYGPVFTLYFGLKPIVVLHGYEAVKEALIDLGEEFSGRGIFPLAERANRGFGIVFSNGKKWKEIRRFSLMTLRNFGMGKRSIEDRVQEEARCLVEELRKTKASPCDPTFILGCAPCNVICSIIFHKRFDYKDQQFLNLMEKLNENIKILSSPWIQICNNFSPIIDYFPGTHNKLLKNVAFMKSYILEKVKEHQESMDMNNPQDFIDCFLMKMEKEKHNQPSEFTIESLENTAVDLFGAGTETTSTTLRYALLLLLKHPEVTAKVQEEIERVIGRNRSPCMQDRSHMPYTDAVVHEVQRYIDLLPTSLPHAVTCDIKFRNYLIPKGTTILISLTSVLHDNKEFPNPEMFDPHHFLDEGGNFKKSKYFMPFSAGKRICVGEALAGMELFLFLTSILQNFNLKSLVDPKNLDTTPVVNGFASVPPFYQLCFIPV

[16] = Acute toxicity in Kunming mouse assessed as death at 500 mg/kg, ig measured for 1 week; format: organism-based; details: in vivo, po, 168 h, time 1 weeks
Cytochrome P450 3A4 = Cytochrome P450 3A4 (Homo sapiens, UniProt P08684); experiment: Inhibition of CYP3A4 in human liver microsome using midazolam as substrate measured after 20 mins in presence of NADPH by LC-MS/MS analysis
Chain of Cytochrome P450 3A4 (P08684 whole entry): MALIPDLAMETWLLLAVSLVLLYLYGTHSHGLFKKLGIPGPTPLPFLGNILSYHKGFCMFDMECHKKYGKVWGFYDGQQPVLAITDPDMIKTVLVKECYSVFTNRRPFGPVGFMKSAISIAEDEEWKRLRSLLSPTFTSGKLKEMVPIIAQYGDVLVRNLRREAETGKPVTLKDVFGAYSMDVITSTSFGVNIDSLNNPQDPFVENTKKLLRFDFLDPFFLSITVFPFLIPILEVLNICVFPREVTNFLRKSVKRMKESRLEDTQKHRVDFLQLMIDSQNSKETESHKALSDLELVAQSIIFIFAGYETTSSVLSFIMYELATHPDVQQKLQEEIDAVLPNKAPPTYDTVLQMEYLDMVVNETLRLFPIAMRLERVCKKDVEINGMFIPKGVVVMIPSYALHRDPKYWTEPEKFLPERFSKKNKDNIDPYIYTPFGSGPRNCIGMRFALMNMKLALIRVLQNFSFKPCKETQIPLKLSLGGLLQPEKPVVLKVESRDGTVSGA

Cytochrome P450 2C19 = Cytochrome P450 2C19 (Homo sapiens, UniProt P33261); experiment: Inhibition of CYP2C19 in human liver microsome using probe substrate measured after 20 mins in presence of NADPH by LC-MS/MS analysis
Chain of Cytochrome P450 2C19 (P33261 whole entry): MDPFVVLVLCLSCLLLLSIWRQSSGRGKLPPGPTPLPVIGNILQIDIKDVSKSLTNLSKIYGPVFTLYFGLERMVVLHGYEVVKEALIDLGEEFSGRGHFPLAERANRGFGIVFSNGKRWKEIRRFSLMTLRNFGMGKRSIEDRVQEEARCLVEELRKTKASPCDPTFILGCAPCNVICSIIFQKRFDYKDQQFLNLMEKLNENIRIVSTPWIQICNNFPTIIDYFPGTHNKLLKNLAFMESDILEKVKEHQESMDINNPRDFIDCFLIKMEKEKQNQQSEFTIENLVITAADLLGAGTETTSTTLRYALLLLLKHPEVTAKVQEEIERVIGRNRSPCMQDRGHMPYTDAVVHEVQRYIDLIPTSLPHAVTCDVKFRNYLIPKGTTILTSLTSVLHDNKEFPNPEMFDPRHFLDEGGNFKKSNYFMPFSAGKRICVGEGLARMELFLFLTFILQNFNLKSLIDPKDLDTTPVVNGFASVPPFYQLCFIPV

[17] = target: T1, Solute carrier family 22 member 12 (Homo sapiens, UniProt Q96S37); experiment: Inhibition of human URAT1 expressed in HEK293T cells assessed as reduction in [14C]uric acid uptake preincubated for 15 mins followed by [14C]uric acid addition by liquid scintillation counting method; format: cell-based
T1 sequence (Q96S37 whole entry): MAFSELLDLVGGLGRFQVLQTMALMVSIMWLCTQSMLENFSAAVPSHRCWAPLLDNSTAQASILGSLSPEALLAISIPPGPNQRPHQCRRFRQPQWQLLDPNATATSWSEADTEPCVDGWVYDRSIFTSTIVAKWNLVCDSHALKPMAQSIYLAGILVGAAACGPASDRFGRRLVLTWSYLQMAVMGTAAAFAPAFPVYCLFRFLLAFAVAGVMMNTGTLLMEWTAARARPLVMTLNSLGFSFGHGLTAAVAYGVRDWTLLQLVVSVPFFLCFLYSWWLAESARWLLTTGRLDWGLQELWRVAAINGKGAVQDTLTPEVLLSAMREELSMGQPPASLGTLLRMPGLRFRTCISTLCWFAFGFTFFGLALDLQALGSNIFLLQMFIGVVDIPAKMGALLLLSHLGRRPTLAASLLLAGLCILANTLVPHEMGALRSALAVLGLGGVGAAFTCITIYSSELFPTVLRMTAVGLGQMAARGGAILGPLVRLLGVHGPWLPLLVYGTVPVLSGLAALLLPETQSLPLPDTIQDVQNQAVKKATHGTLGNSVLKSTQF

[18] = Sub-acute toxicity in Kunming mouse assessed as anorexia at 50 mg/kg, po administered once every second day for 14 days; format: organism-based; details: in vivo, 336 h, time 14 day
[19] = Half-life in Sprague-Dawley rat at 1 mg/kg, iv by LC-MS analysis; format: ADME, organism-based; details: in vivo
[20] = Sub-acute toxicity in Kunming mouse assessed as clonic convulsion at 50 mg/kg, po administered once every second day for 14 days; format: organism-based; details: in vivo, 336 h, time 14 day
[21] = Clearance in Sprague-Dawley rat at 1 mg/kg, iv by LC-MS analysis; format: ADME, organism-based; details: in vivo
[22] = Sub-acute toxicity in Kunming mouse assessed as lethargy at 50 mg/kg, po administered once every second day for 14 days; format: organism-based; details: in vivo, 336 h, time 14 day
Cytochrome P450 2D6 = Cytochrome P450 2D6 (Homo sapiens, UniProt P10635); experiment: Inhibition of CYP2D6 in human liver microsome using probe substrate measured after 20 mins in presence of NADPH by LC-MS/MS analysis
Chain of Cytochrome P450 2D6 (P10635 whole entry): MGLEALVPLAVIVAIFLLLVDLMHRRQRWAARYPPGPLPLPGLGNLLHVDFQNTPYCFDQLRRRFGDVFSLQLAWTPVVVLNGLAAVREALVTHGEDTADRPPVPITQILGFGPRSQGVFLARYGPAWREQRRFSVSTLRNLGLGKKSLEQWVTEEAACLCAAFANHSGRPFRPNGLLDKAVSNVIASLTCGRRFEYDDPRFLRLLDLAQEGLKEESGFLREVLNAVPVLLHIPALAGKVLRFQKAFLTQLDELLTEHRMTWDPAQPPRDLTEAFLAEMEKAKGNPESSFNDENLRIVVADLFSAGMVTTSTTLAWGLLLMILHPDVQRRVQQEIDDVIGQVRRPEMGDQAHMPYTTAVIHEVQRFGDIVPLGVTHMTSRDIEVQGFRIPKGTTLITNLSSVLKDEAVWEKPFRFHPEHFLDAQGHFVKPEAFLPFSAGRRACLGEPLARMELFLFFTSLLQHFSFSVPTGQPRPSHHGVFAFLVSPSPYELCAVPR

Structure (SMILES) | Activity [1] | Activity [2] | Activity [3] | MRT inf [4] | Activity [5] | Activity [6] | Activity [7] | Activity [8] | AUC(0-t) [9] | Activity [10] | Activity [11] | Activity [12] | Activity [13] | Activity [14] | Activity [15] | Activity (Mus musculus) | IC50 (Cytochrome P450 2C9) | Activity [16] | IC50 (Cytochrome P450 3A4) | IC50 (Cytochrome P450 2C19) | further results
CC(Sc1nc2ncccc2n1-c1ccc(C2CC2)c2ccccc12)C(=O)O (racemic) | Non-Toxic | Non-Toxic | Non-Toxic | 2.7 h | Non-Toxic | Non-Toxic | Non-Toxic | Non-Toxic | 3480 ng·h/mL | Non-Toxic | Non-Toxic | Non-Toxic | Non-Toxic | Non-Toxic | Non-Toxic | 92.89% | 20 µM | Non-Toxic | > 50 µM | 48.7 µM | IC50 [17]: 1.57 µM; Activity [18]: Non-Toxic; half-life [19]: 3.1 h; Activity [20]: Non-Toxic; clearance [21]: 4.4 mL/min/kg; Activity [22]: Non-Toxic; IC50 (Cytochrome P450 2D6): > 50 µM
O=C(CSc1nnc(Br)n1-c1ccc(C2CC2)c2ccccc12)NS(=O)(=O)c1ccc(Br)cc1 | Non-Toxic | Non-Toxic | Non-Toxic | 4.3 h | Non-Toxic | Non-Toxic | Non-Toxic | Non-Toxic | 3030 ng·h/mL | Non-Toxic | Non-Toxic | Non-Toxic | Non-Toxic | Non-Toxic | Non-Toxic | 97.84% | 0.636 µM | Non-Toxic | > 50 µM | 20.6 µM | IC50 [17]: 4.17 µM; Activity [18]: Non-Toxic; half-life [19]: 5 h; Activity [20]: Non-Toxic; clearance [21]: 5.46 mL/min/kg; Activity [22]: Non-Toxic; IC50 (Cytochrome P450 2D6): > 50 µM
